19 compounds from ChEMBL document CHEMBL1157867, “Synthesis of substituted acridinyl pyrazoline derivatives and their evaluation for anti-inflammatory activity” (Eur J Med Chem, 2010) can be followed below.

Series [1] has as its system Rattus norvegicus. The series is described as follows: Antiinflammatory activity in Charles Foster albino rat assessed as carrageenan-induced paw edema at 50 mg/kg, po administered 1 hr before carrageenan challenge measured after 3 hrs relative to control. The format is functional. In short, it runs like this:
(§1)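 Charles-Foster albino rats of either sex, pregnant females excluded, 70–95 days old, 120–175 g, food and water ad libitum. Groups of six. Compounds in propylene glycol given orally 1 h before 0.05 mL of 1% carrageenan in 0.9% saline, injected under the plantar aponeurosis of the right hind paw. Paw volume read by plethysmometer before and 3 h after injection. Inhibition (%) = (1 − Vt/Vc) × 100.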
On the technique in general: Carrageenan injected into the paw causes an acute inflammation.

Series [2] concerns Mus musculus. Nature of the series: Analgesic activity in albino mouse assessed as decrease in acetic acid-induced writhing at 50 mg/kg, ip administered 30 mins before acetic acid challenge measured after 1 hr relative to control. It counts as functional. Set-up: scale not given: the % may be the effect or the level left. Particulars: route intraperitoneal. A digest of the protocol: (§2)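 Mice of 15–25 g; compounds dissolved in propylene glycol. Acetic acid 0.5%, 0.25 mL/mouse, injected intraperitoneally 30 min after dosing. Mean number of writhes per group counted, and percent decrease versus control calculated after 60 min.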
(An intraperitoneal irritant provokes the stretching counted in writhing tests.)

A short description of series [3]: Toxicity in ip dosed albino mouse. The format is organism-based. Particulars: in vivo, read-out: ALD50. A digest of the protocol:
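Acute lethal dose (ALD50) determined in albino mice of 15–25 g, given food pellets and water ad libitum. Compounds were dissolved in propylene glycol. The procedure followed a previously published method.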

Series [4] has as its system Rattus norvegicus. The series is described as follows: Antiinflammatory activity in Charles Foster albino rat assessed as carrageenan-induced paw edema at 25 mg/kg, po administered 1 hr before carrageenan challenge measured after 3 hrs relative to control. It counts as functional. A digest of the protocol:
as §1

In series [5] the test system is Mus musculus. Nature of the series: Analgesic activity in albino mouse assessed as decrease in acetic acid-induced writhing at 100 mg/kg, ip administered 30 mins before acetic acid challenge measured after 1 hr relative to control. The format is functional. Set-up: scale not given: the % may be the effect or the level left. Particulars: route intraperitoneal. In short, it runs like this: as §2

For series [6], the system named is Mus musculus. The series is described as follows: Analgesic activity in albino mouse assessed as decrease in acetic acid-induced writhing at 25 mg/kg, ip administered 30 mins before acetic acid challenge measured after 1 hr relative to control. It counts as functional. More on the design: scale not given: the % may be the effect or the level left. Particulars: route intraperitoneal. In short, it runs like this:
as §2

Series [7] concerns Rattus norvegicus. The series is described as follows: Antiinflammatory activity in Charles Foster albino rat assessed as carrageenan-induced paw edema at 100 mg/kg, po administered 1 hr before carrageenan challenge measured after 3 hrs relative to control. It counts as functional. A digest of the protocol:
as §1

`COc1ccc2nc3ccccc3c(N3N=C(CBr)CC3=O)c2c1`: the results for the Activity in series [1] and in series [2] were 13.5% and 15.9%, respectively. Besides, the LD50 in series [3] was above 1000 mg/kg.

As to `O=C1CC(CBr)=NN1c1c2ccccc2nc2ccc(Br)cc12`, the Activity in series [1] amounted to 17.1%; in series [2] it was 13.6%. In addition, the LD50 in series [3] was above 1000 mg/kg.

As for `COc1cc(Cl)c2nc3ccccc3c(N3N=C(CBr)CC3=O)c2c1`, the Activity stood at 18.6% in series [1] and 16.3% in series [2]. Also, the LD50 in series [3] is above 1000 mg/kg.

Consider `COc1cc(Cl)c2nc3ccccc3c(N3N=C(C)CC3=O)c2c1`, for which the Activity was 14.4% in series [1] and 13.4% in series [2]. Besides, in series [3], the LD50 is above 1000 mg/kg.

Take `CC1=NN(c2c3ccccc3nc3c(Cl)cc(Cl)cc23)C(=O)C1`: the Activity is recorded as 17.6% in series [1] and 14.7% in series [2]. In addition, the LD50 in series [3] was above 1000 mg/kg.

As for `O=C1CC(CBr)=NN1c1c2ccccc2nc2ccccc12`, the Activity in series [1] came out at 12.8%; in series [2] it was 13.2%. Besides, in series [3], the LD50 is above 1000 mg/kg.

With `CC1=NN(c2c3ccccc3nc3ccccc23)C(=O)C1`, the Activity was found to be 10.8% in series [1] and 8.6% in series [2]. Also, in series [3], the LD50 is above 1000 mg/kg.

Turning to `CC1=NN(c2c3ccccc3nc3ccc(Cl)cc23)C(=O)C1`, the results for the Activity in series [1] and in series [2] were 13.5% and 12.6%, respectively. Further, the LD50 in series [3] is above 1000 mg/kg.

In the case of `COc1ccc2nc3ccccc3c(N3N=C(C)CC3=O)c2c1`, the Activity came to 11.5% in series [1] and 10.8% in series [2]. Further, the LD50 in series [3] is above 1000 mg/kg.

Turning to `O=C1CC(CSc2nnc(-c3ccncc3)o2)=NN1c1c2ccccc2nc2c(Cl)cc(Cl)cc12`, the Activity in series [1] is on record as 40.8%; in series [4], 32.1%; in series [2], 33.5%; in series [5] it was 42.4%; in series [6], 30.6%. The LD50 in series [3] was above 1000 mg/kg.

For `COc1ccc2nc3ccccc3c(N3N=C(CSc4nnc(-c5ccncc5)o4)CC3=O)c2c1`, the results for the Activity in series [1] and in series [2] were 31.2% and 29.7%, respectively. Besides, the LD50 in series [3] is above 1000 mg/kg.

As to `O=C1CC(CSc2nnc(-c3ccncc3)o2)=NN1c1c2ccccc2nc2ccc(Br)cc12`, the results for the Activity in series [1] and in series [2] were 31.5% and 28.8%, respectively. Further, the LD50 in series [3] is above 1000 mg/kg.

In the case of `O=C1CC(CBr)=NN1c1c2ccccc2nc2c(Cl)cc(Cl)cc12`, the Activity in series [1] was determined as 20.7%; in series [2] it was 18.6%. The LD50 in series [3] is above 1000 mg/kg.

For `O=C1CC(CSc2nnc(-c3ccncc3)o2)=NN1c1c2ccccc2nc2ccccc12`, the Activity in series [1] was 24.1%; in series [2], 25.9%. In addition, in series [3], the LD50 was above 1000 mg/kg.

Turning to `O=C1CC(CSc2nnc(-c3ccncc3)o2)=NN1c1c2ccccc2nc2ccc(Cl)cc12`, the values for the Activity in series [1] and in series [2] were 27.2% and 30.6%, respectively. For the same compound, in series [3], the LD50 is above 1000 mg/kg.

On to `O=C1CC(CBr)=NN1c1c2ccccc2nc2ccc(Cl)cc12`, for which the results for the Activity in series [1] and in series [2] were 15.9% and 16.4%, respectively. In series [3], the LD50 was above 1000 mg/kg.

As for `CC1=NN(c2c3ccccc3nc3ccc(Br)cc23)C(=O)C1`, the figures for the Activity in series [1] and in series [2] were 12.6% and 12.9%, respectively. In addition, the LD50 in series [3] was above 1000 mg/kg.

For `CC(=O)Oc1ccccc1C(=O)O` [ASPIRIN], the Activity in series [7] is given as 60.8%; in series [4] it was 30.25%; in series [5], 59.3%; in series [6], 30.2%.

With `CCCCC1C(=O)N(c2ccccc2)N(c2ccccc2)C1=O` [PHENYLBUTAZONE], the Activity in series [7] turned out to be 63.4%; in series [4], 31.4%; in series [5] it was 42.6%; in series [6] it was 31%.
